Source: PubChem BioAssay (several laboratories)
CAL PDZ FP-1: blocks peptide binding to the human CAL PDZ domain; Q9HD26; inhibition, % at 24.9 µM; 300,000 tested, 0.92% active; purified CAL PDZ, TMR-peptide fluorescence polarization, 1 h;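 active = mean inhibition of at least 30% with at least half of replicates also reaching 30%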;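 also: 0% = DMSO neutral control and 100% = excess unlabeled competitor peptide PRC23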
PDI inh: blocks human protein disulfide isomerase activity; P07237; PDI insulin aggregation turbidity, A650, 90 min; inhibition, % at 10 µM; 350,000 tested, 0.052% active; AID 588391;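 active = mean inhibition across replicates of 30% or more, whatever share of single replicates reach that level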
CAL PDZ FP-2: human CAL PDZ-peptide interaction inhibition | Q9HD26 | purified CAL PDZ, TMR-peptide fluorescence polarization, 1 h | inhibition, % at 20 µM | 330,000 tested, 0.02% active;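 active = highest replicate inhibition of at least 40%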;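 also: plate controls were DMSO neutral control wells for no effect and unlabeled competitor peptide control wells for full effect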
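Material: tagged CAL PDZ domain; buffer or medium: 25 mM sodium phosphate pH 7.4, 150 mM NaCl, TCEP, IgG, Thesit; compound dosing: single point, 20 µM; schedule: 1 h incubation at room temperature before polarization reading; measured by: FP readout, S and P plane fluorescence; read-out basis: percent inhibition from loss of millipolarization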
ERp5 block: ERp5 (human) disulfide isomerase inhibition | 350,000 tested, 0.05% active | ERp5 insulin aggregation, absorbance 650 nm, 90 min | inhibition, % at 9.99 µM;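 active = mean replicate inhibition above about 25%, with every replicate also reaching it, limit read from the data, passing the limit was not always enough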
ERAP1 HTS inh: inhibitors of human ERAP1 aminopeptidase; 340,000 tested, 0.15% active; Q9NZ08; recombinant ERAP1, Leu-AMC fluorescence, 60 min; inhibition, % at 10.7 µM;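 active = mean replicate inhibition of at least 30%, or all replicates individually reaching that 30% level; inactive = mean below 30% and not every replicate reaching it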;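 also: 0% = neutral control wells and 100% = L-leucinethiol positive control wells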
Rin1 Abl inh: blocks binding of human Rin1 to Abl. P00519+Q13671. TR-FRET Rin1/Abl binding, biochemical. inhibition, % at 7.35 µM. 360,000 tested, 0.4% active; in the data active = inhibition above about 5%, passing the limit was not always enough
Target sequence (P00519 whole entry, looked up): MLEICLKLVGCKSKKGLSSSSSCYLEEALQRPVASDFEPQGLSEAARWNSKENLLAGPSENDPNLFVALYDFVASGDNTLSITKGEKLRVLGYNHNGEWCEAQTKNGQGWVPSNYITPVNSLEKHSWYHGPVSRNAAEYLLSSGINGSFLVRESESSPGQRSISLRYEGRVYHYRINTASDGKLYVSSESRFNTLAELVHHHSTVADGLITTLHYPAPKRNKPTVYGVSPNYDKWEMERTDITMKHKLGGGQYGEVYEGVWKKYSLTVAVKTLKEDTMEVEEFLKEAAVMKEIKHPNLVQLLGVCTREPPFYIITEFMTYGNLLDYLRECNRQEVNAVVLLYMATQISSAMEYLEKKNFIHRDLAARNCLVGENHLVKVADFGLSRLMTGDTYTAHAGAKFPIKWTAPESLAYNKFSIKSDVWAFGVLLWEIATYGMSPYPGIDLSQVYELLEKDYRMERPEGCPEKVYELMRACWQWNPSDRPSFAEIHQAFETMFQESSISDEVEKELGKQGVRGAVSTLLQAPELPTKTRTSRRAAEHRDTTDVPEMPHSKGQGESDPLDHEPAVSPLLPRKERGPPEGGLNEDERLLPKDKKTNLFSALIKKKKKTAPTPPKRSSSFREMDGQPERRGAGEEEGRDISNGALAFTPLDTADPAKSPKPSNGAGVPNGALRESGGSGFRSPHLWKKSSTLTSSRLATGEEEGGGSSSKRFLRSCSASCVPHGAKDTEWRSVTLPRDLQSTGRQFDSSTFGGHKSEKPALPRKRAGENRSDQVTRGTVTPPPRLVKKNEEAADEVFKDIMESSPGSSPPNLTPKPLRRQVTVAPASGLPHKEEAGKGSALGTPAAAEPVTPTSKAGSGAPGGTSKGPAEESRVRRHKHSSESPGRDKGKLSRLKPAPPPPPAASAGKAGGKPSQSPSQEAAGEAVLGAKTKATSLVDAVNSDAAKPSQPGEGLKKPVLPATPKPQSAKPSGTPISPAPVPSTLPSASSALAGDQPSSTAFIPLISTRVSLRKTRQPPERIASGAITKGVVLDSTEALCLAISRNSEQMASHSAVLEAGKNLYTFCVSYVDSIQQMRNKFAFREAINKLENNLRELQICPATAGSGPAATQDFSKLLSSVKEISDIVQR
Target sequence (Q13671 whole entry, looked up): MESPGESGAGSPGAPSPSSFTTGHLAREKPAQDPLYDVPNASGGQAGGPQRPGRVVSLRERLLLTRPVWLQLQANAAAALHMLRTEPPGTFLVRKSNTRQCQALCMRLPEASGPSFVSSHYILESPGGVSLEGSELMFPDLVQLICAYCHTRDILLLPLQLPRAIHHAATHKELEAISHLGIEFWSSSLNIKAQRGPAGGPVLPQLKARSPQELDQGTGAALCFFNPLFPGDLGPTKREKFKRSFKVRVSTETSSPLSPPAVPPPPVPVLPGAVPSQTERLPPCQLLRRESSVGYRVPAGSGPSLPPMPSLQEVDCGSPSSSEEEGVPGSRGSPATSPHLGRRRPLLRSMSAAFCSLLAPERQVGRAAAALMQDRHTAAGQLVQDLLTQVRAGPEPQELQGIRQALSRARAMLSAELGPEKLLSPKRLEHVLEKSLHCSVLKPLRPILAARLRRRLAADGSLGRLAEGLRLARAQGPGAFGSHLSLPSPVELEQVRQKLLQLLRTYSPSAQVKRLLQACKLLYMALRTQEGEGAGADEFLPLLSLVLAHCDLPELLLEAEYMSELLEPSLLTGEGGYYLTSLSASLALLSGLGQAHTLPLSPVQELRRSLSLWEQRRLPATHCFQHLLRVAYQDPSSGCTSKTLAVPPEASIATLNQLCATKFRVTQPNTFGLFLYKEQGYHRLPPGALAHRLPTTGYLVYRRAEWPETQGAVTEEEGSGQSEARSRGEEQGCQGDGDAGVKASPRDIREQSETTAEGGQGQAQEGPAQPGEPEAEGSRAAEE
Rin1-Abl confirm: confirmation of inhibitors of human Rin1-Abl interaction. inhibition, % at 7.35 µM. 1,300 tested, 49% active. shares compounds with Rin1 Abl inh. TR-FRET Rin1-Abl binding, purified proteins
GFP quencher: quenches GFP fluorescence, counter-screen for Rin1-Abl inhibitors | 1,300 tested, 8.5% active | inhibitors/quenchers counterscreen | shares compounds with Rin1 Abl inh | inhibition, % at 6.75 µM;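 also: ABL1-eGFP fusion protein alone without its partner RIN1-SBP; 0% = protein with vehicle and 100% = wells lacking protein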
GFP quench DR: GFP fluorescence interference dose response; 230 tested, under 10 active; GFP fluorescence interference/quenching counterscreen; IC50, µM; shares compounds with Rin1 Abl inh; call rule not given here;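 also: ABL1-eGFP fusion protein alone without its RIN1 binding partner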
An asterisk follows results filed as active. Most compounds without a hit are left out; they make up all but 1.1% or so of the library. Rule as the data show it, unless noted: active = inhibition above about 6.5%; inactive = the rest.

How did C[n+]1c(-c2ccccc2)cc2c(=Cc3ccccc3)c3ccccc3n21 do in these assays?
CAL PDZ FP-1: 2; PDI inh: 8; CAL PDZ FP-2: 3; ERp5 block: -5; ERAP1 HTS inh: 4; Rin1 Abl inh: 13*; Rin1-Abl confirm: -6; GFP quencher: 2

What do the screens show for `CNC[C@@H]1Oc2ncc(-c3ccc(C)cc3)cc2C(=O)N([C@H](C)CO)C[C@H]1C`?
ERp5 block: 6; ERAP1 HTS inh: 2

Results for COc1ccc(CNC(=O)CN2C(=O)CSc3ccc(S(=O)(=O)N4CCOCC4)cc32)c(OC)c1 ?
CAL PDZ FP-1: -5; PDI inh: 3; CAL PDZ FP-2: -1; ERp5 block: -1; ERAP1 HTS inh: 1; Rin1 Abl inh: -1

How did CC1CCC/C(=C\c2ccc(O)cc2)C1=O (centres undefined) do in these assays?
CAL PDZ FP-1: -3; PDI inh: 2; CAL PDZ FP-2: 1; ERp5 block: 3; ERAP1 HTS inh: 3; Rin1 Abl inh: -1

Results for OCCN1CCN(c2cnc(-c3ccsc3)cn2)CC1 ?
PDI inh: -2; ERp5 block: -8; ERAP1 HTS inh: 5; Rin1 Abl inh: 6.3*; Rin1-Abl confirm: -4; GFP quencher: 1

How did COc1cc(/C=N\NC(=O)Cn2nnc3ccccc32)cc(OC)c1OC do in these assays?
CAL PDZ FP-1: -3; PDI inh: -1; CAL PDZ FP-2: 0; Rin1 Abl inh: -2

How did CC1CC(C)CN(C(=O)/C=C/c2ccc([N+](=O)[O-])s2)C1 (centres undefined) do in these assays?
PDI inh: -3; CAL PDZ FP-2: 0; ERp5 block: -3; ERAP1 HTS inh: 2; Rin1 Abl inh: 1

Results for Cc1cccc(N2C(=O)C(CC(=O)Nc3cccc(F)c3)N(CCc3ccncc3)C2=O)c1 (centres undefined) ?
CAL PDZ FP-1: -4; PDI inh: -3; CAL PDZ FP-2: -2; ERp5 block: -5; ERAP1 HTS inh: 5; Rin1 Abl inh: 5.3*; Rin1-Abl confirm: 0; GFP quencher: -1

Results for NC(=O)c1nsc(C(=O)N(c2ccc3c(c2)OCCO3)C(C(=O)NCC2CCCO2)c2ccc(F)cc2)c1N (centres undefined) ?
CAL PDZ FP-1: 3; PDI inh: 7; CAL PDZ FP-2: -4; ERp5 block: 1; ERAP1 HTS inh: 0; Rin1 Abl inh: 11*; Rin1-Abl confirm: 11*; GFP quencher: -1

Results for COc1ccccc1N(C(=O)c1snc(C(N)=O)c1N)C(C(=O)NCc1ccccc1)c1ccc(O)cc1 (centres undefined) ?
CAL PDZ FP-1: 0; PDI inh: -12; CAL PDZ FP-2: -3; ERp5 block: 0; ERAP1 HTS inh: -7; Rin1 Abl inh: 22*; Rin1-Abl confirm: 23*; GFP quencher: 1; GFP quench DR: >68

How did O=C(O/N=C1\CCS(=O)(=O)c2sccc21)c1c(F)cccc1F do in these assays?
CAL PDZ FP-1: 2; PDI inh: 5; CAL PDZ FP-2: -3; ERp5 block: -1; ERAP1 HTS inh: -2; Rin1 Abl inh: 2

How did Cc1noc(C)c1NC(=O)Nc1ccc2c(c1)C(=O)N([C@H](C)CO)C[C@H](C)[C@@H](CN(C)S(=O)(=O)c1ccccc1)O2 do in these assays?
CAL PDZ FP-1: 2; PDI inh: 1; CAL PDZ FP-2: -1; ERp5 block: 4; ERAP1 HTS inh: -1; Rin1 Abl inh: 9.2*; Rin1-Abl confirm: 0; GFP quencher: 1

Results for Cc1noc(C)c1S(=O)(=O)Nc1cccc2c1O[C@@H](CN(C)C(=O)Nc1ccc(C(F)(F)F)cc1)[C@@H](C)CN([C@H](C)CO)C2=O ?
ERp5 block: 7; ERAP1 HTS inh: 3

How did CN1CCN(c2ccc(CNC(=O)C3Cc4c(-c5ccc6c(c5)OCO6)ccnc4O3)cc2)CC1 (centres undefined) do in these assays?
PDI inh: 4; ERp5 block: -6; ERAP1 HTS inh: -3; Rin1 Abl inh: 15*; Rin1-Abl confirm: 14*; GFP quencher: -2

Results for C[C@@H]1CN([C@H](C)CO)C(=O)c2cccc(NC(=O)C3CCOCC3)c2O[C@@H]1CN(C)C(=O)Nc1ccc(F)cc1 ?
ERp5 block: 6; ERAP1 HTS inh: 0

Results for COc1cccc(C(=O)Nc2ccc3c(c2)C(=O)N(C)C[C@H](OC)[C@@H](C)CN(C(=O)C2CCCC2)[C@H](C)CO3)c1 ?
ERp5 block: -1; ERAP1 HTS inh: -1

How did C[C@H](CO)N1C[C@H](C)[C@H](CN(C)S(C)(=O)=O)Oc2ncc(C#Cc3cccnc3)cc2C1=O do in these assays?
ERp5 block: 0; ERAP1 HTS inh: 0

How did C[C@@H]1O[C@@H](O[C@@H]2[C@@H](O)[C@H](OCCc3ccc(O)c(O)c3)O[C@H](CO)[C@H]2OC(=O)/C=C/c2ccc(O)c(O)c2)[C@H](O)[C@H](O)[C@H]1O do in these assays?
CAL PDZ FP-1: -2; PDI inh: 8; CAL PDZ FP-2: 0; ERp5 block: -1; ERAP1 HTS inh: 0; Rin1 Abl inh: 31*; Rin1-Abl confirm: 34*; GFP quencher: 2

Results for N#Cc1ccc(-c2ccc([C@H]3[C@H]4CN(C(=O)C5CCCC5)CC(=O)N4[C@H]3CO)cc2)cc1 ?
ERp5 block: 1; ERAP1 HTS inh: 0

How did COc1cccc(CNC(=O)C[C@@H]2CC[C@@H](NC(=O)C3CCOCC3)[C@H](CO)O2)c1 do in these assays?
ERp5 block: -3; ERAP1 HTS inh: -2

Results for CC(=O)c1ccc(OCCCC(=O)N2CCN(S(=O)(=O)c3ccc(C)cc3C)CC2)cc1 ?
CAL PDZ FP-1: -3; PDI inh: 1; CAL PDZ FP-2: -2; ERp5 block: 15; ERAP1 HTS inh: 2; Rin1 Abl inh: 7.5*; Rin1-Abl confirm: 0; GFP quencher: 0

How did Cc1ccc(S(=O)(=O)CCc2nnc(N)s2)cc1C do in these assays?
CAL PDZ FP-1: 2; PDI inh: 2; CAL PDZ FP-2: -1; Rin1 Abl inh: 8

How did COc1ccc(C(C(=O)NCc2ccccc2)N(C(=O)c2snc(C(N)=O)c2N)c2ccccc2OC)cc1 (centres undefined) do in these assays?
CAL PDZ FP-1: -5; PDI inh: 8; CAL PDZ FP-2: -2; ERp5 block: -2; ERAP1 HTS inh: 0; Rin1 Abl inh: 12*; Rin1-Abl confirm: 14*; GFP quencher: 0

Results for Cc1ccc(C(C(=O)NCC2CCCO2)N(C(=O)c2snc(C(N)=O)c2N)c2ccc3c(c2)OCCO3)cc1 (centres undefined) ?
CAL PDZ FP-1: -4; PDI inh: 6; CAL PDZ FP-2: -3; ERp5 block: 0; ERAP1 HTS inh: 6; Rin1 Abl inh: 13*; Rin1-Abl confirm: 14*; GFP quencher: -2

Results for CCS(=O)(=O)Nc1ccc2c(c1)C(=O)N(C)[C@@H]1CC[C@H](CC(=O)NC)O[C@H]1CO2 ?
ERp5 block: 1; ERAP1 HTS inh: -2
